Results gathered from unrelated publications.
Each line is one published result; the experiments were not run side by side.
UGT1A9: UDP-glucuronosyltransferase 1A9 (UGT1A9, Homo sapiens, UniProt O60656)

CC(C)(O)c1cn(-c2ccc(-c3ccc(CO)c(S(C)(=O)=O)c3)cc2)c(Cc2ccccc2Cl)n1  clearance (cynomolgus monkey, plasma; intravenous, 0.25 mg/kg, single dose): 61 mL/min/kg
CN(CCC(=O)O)C(=O)c1ccc2c(c1)CC[C@@H]1[C@@H]2CC[C@]2(C)C(c3cncc(F)c3)=CC[C@@H]12  IC50 (UGT1A9; enzyme activity, inhibitor): > 30 µM
N#CC(C(=O)Nc1cccc(C(F)(F)F)c1)=C1Sc2nc3ccc(S(=O)(=O)N4CCCC4)cc3nc2S1  viability (WI-38; cell growth or viability, MTT; 3.125 µM, 24 h): 100%
C[C@H](O)c1cc(C(=O)N[C@@H](C)Cn2ccc(-c3ccc(C#N)c(Cl)c3)n2)n[nH]1  IC50 (UGT1A9; enzyme activity, inhibitor; human, liver microsomes): > 100 µM
CC(C)(O)c1cn(-c2ccc(-c3cc(F)c(CO)c(S(C)(=O)=O)c3)cc2)c(C(C)(C)c2cccc(F)c2Cl)n1  clearance (male cynomolgus monkey, plasma; intravenous, 1 mg/kg, single dose): 9.4 mL/min/kg
N#Cc1cc(NC(=O)[C@H]2c3ccccc3C(=O)N(CC(F)(F)F)[C@@H]2c2cccnc2)ccc1F  half-life (metabolic stability; dog, liver microsomes): > 4 h
CC(=O)c1cc(C(=O)N[C@@H](C)Cn2ccc(-c3ccc(C#N)c(Cl)c3)n2)[nH]n1  IC50 (UGT1A9; enzyme activity, inhibitor; human, liver microsomes): > 50 µM
O=C1CCCCC1=C1Sc2nc3ccc(S(=O)(=O)N4CCCC4)cc3nc2S1  viability (WI-38; cell growth or viability, MTT; 25 µM, 24 h): 70.8%
CON=C(N)c1ccc(-c2ccc(-c3ccc(C(N)=NOC)cc3)o2)cc1  Km (Cytochrome P450 1A1 (CYP1A1, Homo sapiens, UniProt P04798); enzyme activity, substrate): 0.5 µM
